Assays:
Assay type in all cases: functional
Details in all cases: for zone of inhibition at 100 µg/mL: read-out: DIZ
[1] = system: Staphylococcus epidermidis; assay: Antimicrobial activity against Staphylococcus epidermidis at 100 ug/ml after 24 to 48 hrs by disk diffusion method
Outline: (§1)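 Disc diffusion (cup plate) screen. Organism suspensions were applied to plates and incubated at 36 °C for 24–48 h in a sufficiently humid chamber, after which the zone of inhibition was read. Compounds were dissolved in DMSO as a stock solution and serially diluted to test solutions of 25, 50, 75, 100 and 150 µg/ml.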

Bacillus subtilis = assay: Antimicrobial activity against Bacillus subtilis at 100 ug/ml after 24 to 48 hrs by disk diffusion method; outline: as §1
Staphylococcus aureus = assay: Antimicrobial activity against Staphylococcus aureus at 100 ug/ml after 24 to 48 hrs by disk diffusion method; outline: as §1
Aspergillus niger = assay: Antimicrobial activity against Aspergillus niger at 100 ug/ml after 24 to 48 hrs by disk diffusion method; outline: as §1

Compound	zone of inhibition at 100 µg/mL [1] [mm]	zone of inhibition at 100 µg/mL (Bacillus subtilis) [mm]	zone of inhibition at 100 µg/mL (Staphylococcus aureus) [mm]	zone of inhibition at 100 µg/mL (Aspergillus niger) [mm]	inhibition zone (IZ) (Aspergillus niger) [mm]	inhibition zone (IZ) [1] [mm]	inhibition zone (IZ) (Bacillus subtilis) [mm]	inhibition zone (IZ) (Staphylococcus aureus) [mm]
C#CCN1C(=O)[C@]2(C(C#N)=C(N)OC(c3c[nH]c4ccccc34)=C2C#N)c2ccccc21	19	20	18	25				
NYSTATIN					28			
CN1C(=O)[C@]2(C(C#N)=C(N)OC(c3c[nH]c4ccccc34)=C2C#N)c2ccccc21	28	26	27	27				
CCOC(=O)C1=C(N)OC(c2c[nH]c3ccccc23)=C(C#N)[C@@]12C(=O)Nc1ccccc12	18	19	18	23				
C=CCN1C(=O)[C@@]2(C(C#N)=C(c3c[nH]c4ccccc34)OC(N)=C2C(=O)OCC)c2ccccc21	13	14	18	21				
CCOC(=O)C1=C(N)OC(c2c(C)[nH]c3ccccc23)=C(C#N)[C@@]12C(=O)c1cccc3cccc2c13	16	18	20	26				
CCOC(=O)C1=C(N)OC(c2cn(C)c3ccccc23)=C(C#N)[C@@]12C(=O)c1cccc3cccc2c13	18	18	19	22				
C#CCN1C(=O)[C@@]2(C(C#N)=C(c3c[nH]c4ccccc34)OC(N)=C2C(=O)OCC)c2ccccc21	16	17	16	25				
Cc1[nH]c2ccccc2c1C1=C(C#N)[C@@]2(C(=O)c3cccc4cccc2c34)C(C#N)=C(N)O1	16	19	20	26				
CCOC(=O)CN1C(=O)[C@@]2(C(C#N)=C(c3c[nH]c4ccccc34)OC(N)=C2C(=O)OCC)c2ccccc21	10	12	14	21				
N#CC1=C(N)OC(c2c[nH]c3ccccc23)=C(C#N)[C@@]12C(=O)Nc1ccccc12	30	28	29	28				
Cn1cc(C2=C(C#N)[C@@]3(C(=O)c4cccc5cccc3c45)C(C#N)=C(N)O2)c2ccccc21	38	36	39	28				
CCOC(=O)C1=C(N)OC(c2c[nH]c3ccccc23)=C(C#N)[C@@]12C(=O)c1cccc3cccc2c13	18	17	20	27				
O=C(N[C@H](CO)[C@H](O)c1ccc([N+](=O)[O-])cc1)C(Cl)Cl [CHLORAMPHENICOL]	31	32	29	25				
CCOC(=O)CN1C(=O)[C@]2(C(C#N)=C(N)OC(c3c[nH]c4ccccc34)=C2C#N)c2ccccc21	25	26	24	25				
CCCCN1C(=O)[C@@]2(C(C#N)=C(c3c[nH]c4ccccc34)OC(N)=C2C(=O)OCC)c2ccccc21	14	17	16	27				
CCOC(=O)C1=C(N)OC(c2c[nH]c3ccccc23)=C(C#N)[C@@]12C(=O)N(C)c1ccccc12	14	13	18	23				
CCOC(=O)C1=C(N)OC(c2c[nH]c3ccccc23)=C(C#N)[C@@]12C(=O)N(Cc1ccccc1)c1ccccc12	15	14	16	24				
GENTAMICIN SULFATE					28	28	30	26
N#CC1=C(N)OC(c2c[nH]c3ccccc23)=C(C#N)[C@@]12C(=O)N(Cc1ccccc1)c1ccccc12	31	30	29	24				
N#CC1=C(N)OC(c2c[nH]c3ccccc23)=C(C#N)[C@@]12C(=O)c1cccc3cccc2c13	39	40	38	29				

From ChEMBL document CHEMBL1177778, “One-pot multicomponent synthesis and anti-microbial evaluation of 2'-(indol-3-yl)-2-oxospiro(indoline-3,4'-pyran) derivatives” (2010)
